As usually defined, the IC50 is the concentration needed to halve the response being measured. Read a high IC50 as weaker potency.

Molecules are shown by their SMILES.

T1 sequence (P05106 27-788 limits assumed): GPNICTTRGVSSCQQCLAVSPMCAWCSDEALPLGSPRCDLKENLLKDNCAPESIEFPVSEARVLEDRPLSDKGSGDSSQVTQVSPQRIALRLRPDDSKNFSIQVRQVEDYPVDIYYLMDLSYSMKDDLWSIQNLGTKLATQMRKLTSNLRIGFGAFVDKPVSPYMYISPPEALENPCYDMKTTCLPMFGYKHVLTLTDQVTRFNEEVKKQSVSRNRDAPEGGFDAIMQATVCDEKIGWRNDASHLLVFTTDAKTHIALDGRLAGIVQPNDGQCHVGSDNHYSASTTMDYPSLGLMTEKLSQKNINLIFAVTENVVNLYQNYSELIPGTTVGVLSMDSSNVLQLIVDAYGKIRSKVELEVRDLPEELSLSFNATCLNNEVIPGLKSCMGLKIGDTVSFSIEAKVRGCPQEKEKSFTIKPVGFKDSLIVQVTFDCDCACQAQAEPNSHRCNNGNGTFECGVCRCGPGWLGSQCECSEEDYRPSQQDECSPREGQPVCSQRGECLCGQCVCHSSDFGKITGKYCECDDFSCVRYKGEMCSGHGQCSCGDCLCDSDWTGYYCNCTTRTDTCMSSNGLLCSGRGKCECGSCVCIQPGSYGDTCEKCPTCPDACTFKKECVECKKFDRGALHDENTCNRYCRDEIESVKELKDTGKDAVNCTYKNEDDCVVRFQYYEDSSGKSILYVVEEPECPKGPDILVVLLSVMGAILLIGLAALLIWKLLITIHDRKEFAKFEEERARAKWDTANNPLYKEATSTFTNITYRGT
T1 sequence (P08514 32-887 limits assumed): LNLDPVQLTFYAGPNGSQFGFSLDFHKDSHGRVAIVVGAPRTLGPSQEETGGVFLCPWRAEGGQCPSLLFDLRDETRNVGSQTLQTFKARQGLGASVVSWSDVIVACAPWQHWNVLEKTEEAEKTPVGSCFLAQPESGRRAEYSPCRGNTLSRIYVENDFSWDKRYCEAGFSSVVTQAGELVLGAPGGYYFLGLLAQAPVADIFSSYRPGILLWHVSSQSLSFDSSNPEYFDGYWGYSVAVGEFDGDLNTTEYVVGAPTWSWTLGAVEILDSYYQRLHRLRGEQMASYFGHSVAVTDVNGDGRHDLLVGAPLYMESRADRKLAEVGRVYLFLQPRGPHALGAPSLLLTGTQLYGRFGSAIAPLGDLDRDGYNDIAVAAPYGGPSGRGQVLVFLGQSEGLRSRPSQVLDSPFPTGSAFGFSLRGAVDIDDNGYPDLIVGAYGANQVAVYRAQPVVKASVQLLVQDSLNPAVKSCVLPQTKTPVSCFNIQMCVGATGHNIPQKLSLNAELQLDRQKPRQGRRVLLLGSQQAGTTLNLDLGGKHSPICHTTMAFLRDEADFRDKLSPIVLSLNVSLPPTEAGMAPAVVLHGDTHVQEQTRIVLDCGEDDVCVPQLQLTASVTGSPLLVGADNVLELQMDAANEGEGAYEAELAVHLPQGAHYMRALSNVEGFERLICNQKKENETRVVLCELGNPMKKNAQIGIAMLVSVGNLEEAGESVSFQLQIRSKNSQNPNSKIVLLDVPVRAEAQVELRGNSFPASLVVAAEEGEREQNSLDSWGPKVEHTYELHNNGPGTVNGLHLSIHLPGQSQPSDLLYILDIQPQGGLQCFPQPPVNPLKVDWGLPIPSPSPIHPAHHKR
T1 sequence (P08514 891-1039 limits assumed): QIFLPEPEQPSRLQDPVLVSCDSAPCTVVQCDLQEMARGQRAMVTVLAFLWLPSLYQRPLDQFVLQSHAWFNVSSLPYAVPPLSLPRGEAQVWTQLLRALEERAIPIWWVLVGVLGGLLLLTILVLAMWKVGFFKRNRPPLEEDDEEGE

The first assay deals with T1, Integrin alpha-IIb/beta-3 (Homo sapiens, UniProt P05106+P08514). Description: Antagonist activity against integrin alpha2bbeta3 in human platelet rich plasma. The method, boiled down:
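Human platelet-rich plasma, aggregation induced by ADP and followed by Born's light-transmission method. Inhibition of aggregation by the test compound is reported as IC50. Pure enantiomers tested.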
As for `CCc1nn2c(=O)cc(N3CCNCC3)nc2s1`, the 50% inhibitory concentration (IC50) is 13 µM.
The compound `N=C(N)c1ccc2cc(OC(=O)c3ccc(N=C(N)N)cc3)ccc2c1` [NAFAMOSTAT] showed an IC50 of 12.5 µM.

The next assay addresses T1, Integrin alpha-IIb/beta-3. Description: Inhibition of FITC-labeled fibrinogen binding to integrin alpha2bbeta3 open form in human washed platelets. The method, boiled down:
(§1)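 Suspension of washed human platelets; αIIbβ3 binding of fluorescein isothiocyanate-labeled fibrinogen (FITC-Fg) measured, inhibition by test compound expressed as IC50. Pure enantiomers tested.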
`CCCCS(=O)(=O)N[C@H](CNC(=O)CCNC(=O)c1ccc2c(c1)CNCC2)C(=O)O`: the half-maximal inhibitory concentration (IC50) came to 79 nM.
Compound `CCCCS(=O)(=O)N[C@@H](CNC(=O)CCNC(=O)c1ccc2c(c1)CNCC2)C(=O)O` gave a 50% inhibitory concentration (IC50) of 62 nM.
Regarding `O=C(CCNC(=O)c1ccc2c(c1)CNCC2)NC[C@H](NS(=O)(=O)c1ccccc1)C(=O)O`, the IC50 worked out at 0.22 nM.
The same measure, in the same setting: then `O=C(CCNC(=O)c1ccc2c(c1)CNCC2)NC[C@@H](NS(=O)(=O)c1ccccc1)C(=O)O`, with 0.96 nM.

In the next assay the target is T1, Integrin alpha-IIb/beta-3. The experiment in a line: Inhibition of FITC-labeled fibrinogen binding to integrin alpha2bbeta3 closed form in human washed platelets. In short, it runs like this: as §1
`NCCC(=O)Nc1ccc2nc(N3CCNCC3)[nH]c(=O)c2c1` displayed a half-inhibitory concentration (IC50) of 5 nM.
On the same count and under the same terms, then `NCCCC(=O)Nc1ccc2nc(N3CCNCC3)[nH]c(=O)c2c1`, with 2.2 nM; and `O=C(Nc1ccc2nc(N3CCNCC3)[nH]c(=O)c2c1)C1CCNCC1`, with 3.8 nM.

The record behind these values is ChEMBL document CHEMBL3621072, “Design, Virtual Screening, and Synthesis of Antagonists of αIIbβ3 as Antiplatelet Agents” (J Med Chem, 2015).
